This passage reports Kb and IC50 results from ChEMBL document CHEMBL1128709, “Discovery and structure-activity relationships of sulfonamide ETA-selective antagonists” (J Med Chem, 1995).

Experiment [1] is filed under the species Oryctolagus cuniculus. Kind of experiment: In vitro functional antagonistic testing by obtaining ET-1 concentration response curves in rabbit carotid artery rings in the presence or absence of antagonist. The method, boiled down:
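Concentration-response curves to ET-1 in rabbit carotid artery rings. KB determined when at least 3 antagonist concentrations were tested; apparent KB calculated when only one concentration was used.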

The target in experiment [2] is T1, Endothelin-1 receptor (Rattus norvegicus, UniProt P26684).
T1 sequence (P26684 whole entry): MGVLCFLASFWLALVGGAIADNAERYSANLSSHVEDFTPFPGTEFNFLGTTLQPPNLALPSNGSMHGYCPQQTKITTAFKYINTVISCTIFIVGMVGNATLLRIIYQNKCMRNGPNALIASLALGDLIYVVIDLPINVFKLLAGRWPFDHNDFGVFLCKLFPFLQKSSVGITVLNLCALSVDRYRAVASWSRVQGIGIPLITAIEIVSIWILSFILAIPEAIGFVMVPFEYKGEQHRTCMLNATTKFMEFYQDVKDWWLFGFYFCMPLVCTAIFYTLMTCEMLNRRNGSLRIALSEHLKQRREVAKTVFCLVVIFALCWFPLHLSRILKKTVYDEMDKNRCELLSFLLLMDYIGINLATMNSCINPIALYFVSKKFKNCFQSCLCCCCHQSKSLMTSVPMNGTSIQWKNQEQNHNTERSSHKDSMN
Kind of experiment: Antagonism of [125 I]ET-1 binding to the rat endothelin receptor in vascular smooth muscle VSM-A10 cells. The class given is cell-based.

Experiment [3] is filed under the species Rattus norvegicus. Kind of experiment: Tested for antagonistic activity against ET-1 induced increase in intracellular [Ca2+] in VSM-A10 cells. The class given is functional, cell-based. The essentials: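 A10 cells challenged with 3 nM ET-1; the rise in free intracellular Ca2+ was measured with and without compound. Values reported as IC50.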

In experiment [1], `Cc1noc(NS(=O)(=O)c2cccc3c(N4CCCC4=O)cccc23)c1C` registered a Kb of 9.6 µM. The compound also gave an IC50 in experiment [2] of 0.13 µM.
With `Nc1ccc(S(=O)(=O)Nc2nncs2)cc1`, the IC50 in experiment [2] stood at 57 µM.
`CCCCN(CCCC)c1cccc2c(S(=O)(=O)Nc3onc(C)c3C)cccc12` yielded an IC50 in experiment [2] of 15.9 µM.
For `CC(=O)Nc1cccc2c(S(=O)(=O)Nc3onc(C)c3C)cccc12`, the Kb in experiment [1] is 11 µM.
In the case of `Cc1noc(NS(=O)(=O)c2cccc3c(N4CCCCC4=O)cccc23)c1C`, the Kb in experiment [1] (read-out: KB app) was found to be 7 µM. Further, in experiment [2], the IC50 is 0.27 µM.
The compound `Cc1noc(NS(=O)(=O)c2cccc3c(C(C)(C)O)cccc23)c1C` yielded an IC50 in experiment [2] of 2.89 µM.
In the case of `Cc1noc(NS(=O)(=O)c2cccc3ccc(N)cc23)c1C`, the IC50 in experiment [2] was 1.4 µM.
Turning to `CCNc1cccc2c(S(=O)(=O)Nc3onc(C)c3C)cccc12`, in experiment [1], the Kb stood at 0.5 µM. The IC50 in experiment [2] stood at 0.06 µM.
The compound `Cc1noc(NS(=O)(=O)c2cccc3c(N(C)C)cccc23)c1Cc1ccccc1` came in with a half-inhibitory concentration (IC50) in experiment [2] of 50 µM.
In experiment [2], `O=S(=O)(Nc1nccs1)c1ccc(O)cc1` returned an IC50 of 30 µM.
Regarding `Cc1onc(NS(=O)(=O)c2ccc(N)cc2)c1C` [SULFATROXAZOLE], the IC50 in experiment [3] turned out to be 40 µM.
For `Cc1noc(NS(=O)(=O)c2cccc3c(N(C)C)cccc23)c1[N+](=O)[O-]`, the Kb in experiment [1] (read-out: KB app) is greater than 100 µM. The compound also showed an IC50 in experiment [2] of 17.3 µM.
Compound `CCOC(=O)c1c(C)noc1NS(=O)(=O)c1cccc2c(N(C)C)cccc12` yielded an IC50 in experiment [2] of 31 µM.
With `Cc1cc(NS(=O)(=O)c2ccc(N)cc2)no1` [SULFAMETHOXAZOLE], the Kb in experiment [1] (read-out: KB app) was greater than 100 µM.
Regarding `CCCNc1cccc(S(=O)(=O)Nc2onc(C)c2C)c1`, the Kb in experiment [1] turned out to be 70 µM. For the same compound, the half-maximal inhibitory concentration (IC50) in experiment [2] came out at 2.1 µM.
For the compound `Cc1noc(NS(=O)(=O)c2ccc(F)cc2)c1C`, the Kb in experiment [1] (read-out: KB app) is 40 µM. The compound also displayed an IC50 in experiment [2] of 1 µM.
The like results for `Cc1noc(NS(=O)(=O)c2cccc3c(NCCCC(=O)O)cccc23)c1C` were, in that order, 30 µM and 1.96 µM.
Compound `Nc1ccc(S(=O)(=O)Nc2noc3c2CCCC3)cc1` registered an IC50 in experiment [2] of 32 µM.
On to `CCCCCNc1cccc2c(S(=O)(=O)Nc3onc(C)c3C)cccc12`, for which the Kb in experiment [1] was found to be 0.27 µM. In experiment [2], this compound came in with an IC50 of 0.08 µM.
The compound `Cc1noc(NS(=O)(=O)c2cccc3c(NC(C)C)cccc23)c1C` came in with a Kb in experiment [1] of 0.33 µM. Moreover, the IC50 in experiment [2] was 0.02 µM.
`Cc1noc(NS(=O)(=O)c2ccc(NCC(=O)O)cc2)c1C`: the IC50 in experiment [2] was 12 µM.
The compound `Cc1noc(NS(=O)(=O)c2ccc(NC(=O)Nc3ccccc3)cc2)c1C` gave an IC50 in experiment [2] of 38 µM.
In experiment [2], `Cc1cnoc1NS(=O)(=O)c1cccc2c(N(C)C)cccc12` yielded an IC50 of 4.9 µM.
`Cc1cc(NS(=O)(=O)c2ccc(N)cc2)on1`: in experiment [2], the IC50 is 28 µM.
Regarding `Cc1noc(NS(=O)(=O)c2ccc(O)cc2)c1C`, the Kb in experiment [1] (read-out: KB app) was greater than 100 µM.
Take `Cc1noc(NS(=O)(=O)c2ccc3cc(N)ccc3c2)c1C`: in experiment [1], the Kb stood at 43 µM. The compound further registered an IC50 in experiment [2] of 0.66 µM.
In experiment [2], `Cc1noc(NS(=O)(=O)c2ccc(NC(=O)CN)cc2)c1C` returned an IC50 of 6.5 µM.
With `Cc1noc(NS(=O)(=O)c2cccc3c(N)cccc23)c1C`, the Kb in experiment [1] (read-out: KB app) was greater than 10 µM.
The compound `Cc1noc(N(C)S(=O)(=O)c2ccc(N)cc2)c1C` showed an IC50 in experiment [2] greater than 32 µM.
As to `Cc1noc(NS(=O)(=O)c2cccc3c(N4CCCC4)cccc23)c1C`, the Kb in experiment [1] turned out to be 0.28 µM. This compound had an IC50 in experiment [2] of 0.03 µM.
With `Cc1noc(NS(=O)(=O)c2ccc(NC(=S)Nc3ccccc3)cc2)c1C`, in experiment [2], the IC50 was 4.1 µM.
On to `Cc1noc(NC(=O)c2ccc(N)cc2)c1C`, for which the IC50 in experiment [2] was greater than 32 µM.
`Cc1noc(NS(=O)(=O)c2cccc3c(N(C)C)cccc23)c1-c1ccccc1` came in with an IC50 in experiment [2] of 15.9 µM.
`Cc1noc(NS(=O)(=O)c2cccc3c(NC(=O)C(C)C)cccc23)c1C` came in with an IC50 in experiment [2] of 0.88 µM.
Take `Cc1onc(NS(=O)(=O)c2cccc3c(N(C)C)cccc23)c1C`: the Kb in experiment [1] (read-out: KB app) worked out at 0.98 µM. This compound also registered a concentration for half-maximal inhibition (IC50) in experiment [2] of 0.06 µM.
With `Cc1cc(NS(=O)(=O)c2ccc(O)cc2)no1`, in experiment [1] (read-out: KB app), the Kb is greater than 100 µM.
On to `CCc1c(C)noc1NS(=O)(=O)c1cccc2c(N(C)C)cccc12`, for which the Kb in experiment [1] (read-out: KB app) was found to be 4 µM. Moreover, the IC50 in experiment [2] came to 0.29 µM.
`Cc1noc(NS(=O)(=O)c2cccc3c(NC(=S)Nc4ccccc4)cccc23)c1C` yielded a Kb in experiment [1] of 13 µM. In experiment [2], this compound registered a concentration for half-maximal inhibition (IC50) of 0.15 µM.
Consider `Cc1noc(NS(=O)(=O)c2ccc(NCc3ccccc3)cc2)c1C`, for which the Kb in experiment [1] (read-out: KB app) turned out to be 100 µM. Moreover, the IC50 in experiment [2] stood at 9.8 µM.
The compound `Cc1noc(NS(=O)(=O)c2ccc(N)cc2)c1C` [SULFISOXAZOLE] gave an IC50 in experiment [3] of 40 µM. Moreover, in experiment [1] (read-out: KB app), the Kb was greater than 100 µM.
With `Cc1noc(NS(=O)(=O)c2cccc3c(N4CCCCC4)cccc23)c1C`, in experiment [1] (read-out: KB app), the Kb was determined as 4 µM. Moreover, the IC50 in experiment [2] was determined as 1.76 µM.
`CC(=O)Nc1cccc2cc(S(=O)(=O)Nc3onc(C)c3C)ccc12`: the Kb in experiment [1] (read-out: KB app) is 40 µM.
For `Cc1noc(NS(=O)(=O)c2cccc3c(CN(C)C)cccc23)c1C`, the Kb in experiment [1] (read-out: KB app) was determined as 20 µM. In addition, the IC50 in experiment [2] turned out to be 2.8 µM.
In experiment [1], `CCOC(=O)C(C)Nc1cccc2c(S(=O)(=O)Nc3onc(C)c3C)cccc12` (stereo not drawn) returned a Kb of 3.1 µM. This compound came in with an IC50 in experiment [2] of 0.4 µM.
`Cc1noc(NS(=O)(=O)c2cccc3c(O)cccc23)c1C`: the Kb in experiment [1] (read-out: KB app) turned out to be 100 µM. The same compound came in with an IC50 in experiment [2] of 7.8 µM.
`Cc1[n-][o+]c(NS(=O)(=O)c2cccc([N+](=O)[O-])c2)c1C` had an IC50 in experiment [2] of 7.8 µM.
`Nc1ccc(S(=O)(=O)Nc2cc(-c3ccccc3)on2)cc1` displayed an IC50 in experiment [2] greater than 32 µM.
On to `CC(=O)N(c1onc(C)c1C)S(=O)(=O)c1ccc(N)cc1` [SULFISOXAZOLE ACETYL], for which the IC50 in experiment [2] amounted to 13 µM.
Same read-out and setting: the same measure for `COC(=O)c1cccc2c(S(=O)(=O)Nc3onc(C)c3C)cccc12`: 3.38 µM.
With `Cc1noc(NS(=O)(=O)c2cccc3c(NCc4ccccc4)cccc23)c1C`, the Kb in experiment [1] (read-out: KB app) came to 0.9 µM. The same compound yielded an IC50 in experiment [2] of 0.59 µM.
Regarding `CCc1noc(NS(=O)(=O)c2cccc3c(N(C)C)cccc23)c1C`, the Kb in experiment [1] (read-out: KB app) turned out to be 3 µM. For the same compound, in experiment [2], the IC50 is 1.17 µM.
With `Cc1noc(NS(=O)(=O)c2cccc3c(NCCCCCc4ccccc4)cccc23)c1C`, the IC50 in experiment [2] was 3.05 µM.
Same read-out and setting: the same measure for `Cc1noc(NS(=O)(=O)c2cccc3c(NCCC(c4ccccc4)c4ccccc4)cccc23)c1C`: 7.8 µM.
In turn, `Nc1ccc(S(=O)(=O)Nc2nccs2)cc1` [SULFATHIAZOLE] registered an IC50 in experiment [2] of 69 µM.
As to `CCCNc1ccc(S(=O)(=O)Nc2onc(C)c2C)cc1`, in experiment [1] (read-out: KB app), the Kb worked out at 40 µM. This compound also registered an IC50 in experiment [2] of 27 µM.
`CN(C)c1cccc2c(S(=O)(=O)Nc3onc4c3CCCC4)cccc12`: the IC50 in experiment [2] amounted to 153 µM.
In turn, `CNc1cccc2c(S(=O)(=O)Nc3onc(C)c3C)cccc12` gave a Kb in experiment [1] of 1.6 µM. In experiment [2], this compound showed an IC50 of 0.13 µM.
Turning to `Cc1noc(NS(=O)(=O)c2cccc3c(N(C)C(C)C)cccc23)c1C`, the Kb in experiment [1] was 0.7 µM. The compound further came in with an IC50 in experiment [2] of 0.13 µM.
The compound `CC(C)(C)c1cc(NS(=O)(=O)c2ccc(N)cc2)no1` yielded an IC50 in experiment [2] greater than 32 µM.
In experiment [2], `Cc1cc(NS(=O)(=O)c2cccc3c(N(C)C)cccc23)on1` yielded an IC50 of 8.9 µM.
`Cc1noc(NS(=O)(=O)c2cccc(-c3ccccc3)c2)c1C` had an IC50 in experiment [2] of 5.4 µM.
In experiment [2], `Cc1noc(N(CC(=O)O)S(=O)(=O)c2ccc(N)cc2)c1C` displayed an IC50 greater than 32 µM.
In turn, `Cc1noc(NS(=O)(=O)c2cccc3c(N(C)C)cccc23)c1C` [BMS-182874] registered a Kb in experiment [1] of 0.52 µM.
